Bioassay records from PubChem.
hERG rescue: hERG rescue from dofetilide block, primary screen, cell-based, CHO-hERG, FluxOR thallium flux, dofetilide IC70. Voltage-gated inwardly rectifying potassium channel KCNH2 (Homo sapiens), Q12809. dofetilide IC70 present. activation (rescue from dofetilide block), less the hit threshold, % at 10 µM. hit rate 0.51% among 310,000. AID 1511, 2009;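 active means activation above the mean of controls blocked by dofetilide plus 5 SD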;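 further: thallium influx through hERG after potassium depolarization seen as dye fluorescence rise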
KCNQ1 block: inhibitors of human KCNQ1 channel, primary screen, cell-based, thallium flux, high-throughput; Potassium voltage-gated channel subfamily KQT member 1 (Homo sapiens), P51787; CHO-K1 KCNQ1, FluxOR thallium flux fluorescence; hits give high values; B-score at 10 µM; hit rate 1.3% among 310,000; AID 2642, 2010;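 active means compounds whose thallium flux B-score, printed positive for inhibition, exceeds three library SD while starting fluorescence stays within three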;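 further: channel opened by potassium depolarization with thallium stimulus after 20 min compound exposure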
KCNK9 block: KCNK9 potassium channel inhibitors, primary screen, HEK293 cells, thallium flux. Potassium channel subfamily K member 9 (Homo sapiens), Q9NPC2. FluxOR thallium flux fluorescence; hits give low values. B-score at 10 µM. hit rate 1.2% among 310,000. AID 488922, 2010;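 active means ratio B-score over 3 SD below the library mean, with starting fluorescence within 5 SD of its mean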;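 further: negative B-score means less thallium flux so channel inhibition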
KCNK3 block: human KCNK3 channel inhibitors, primary screen, CHO cells, FluxOR thallium flux, B-score; Potassium channel subfamily K member 3 (Homo sapiens), O14649; FluxOR fluorescence; hits give low values; B-score at 10 µM; hit rate 0.84% among 340,000;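 active means B-score under library mean minus 4 SD, starting fluorescence ratio at most library mean plus 5 SD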;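 further: more negative B-score means stronger inhibition of thallium flux through KCNK3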
Kir21 inh: inhibitors of mouse Kir2.1 inward-rectifier potassium channel; AID 1672, 2009; B-score at 10 µM; Inward rectifier potassium channel 2 (Mus musculus), P35561; hit rate 0.85% among 310,000; HEK293-Kir2.1, FluxOR thallium flux fluorescence; hits give low values;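 active means fluorescence ratio B-score at or below minus 3 SD of library scores, with starting-brightness B-score within 2 SD, cut at about -4.2 in these data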;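 further: channel flux triggered by added potassium and thallium sulfate stimulus; B-score of peak minus minimum fluorescence over baseline after thallium stimulus; more negative B-score means stronger Kir2.1 block with less thallium influx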
KCNQ1 pot: potentiators or activators of KCNQ1 channel, primary screen, cell-based, thallium flux, high-throughput; CHO-K1 KCNQ1, thallium flux FluxOR fluorescence; hits give high values; B-score at 10 µM; AID 2648, 2010; Potassium voltage-gated channel subfamily KQT member 1 (Homo sapiens), P51787; hit rate 0.35% among 310,000;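 active means fluorescence ratio B-score, a plate-corrected score, at least three library SD, with initial intensity B-score within 5 SD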
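Medium – assay buffer, equal DMSO in all wells · Material – CHO-K1 cell line with stable KCNQ1 potassium channel expression · Signal – kinetic FluxOR thallium fluorescence, 10-s 1-Hz baseline, 110-s post-stimulus read · Compound – single concentration per compound, DMSO matched to controls · Schedule – 37 °C overnight plating, 90-min dark dye load, 20-min compound pretreatment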
Hits are given with their value; n = inactive; x = no result shown. Hits are enriched below; roughly 3.7% of the tested compounds scored in any of these assays.

SMILES | hERG rescue | KCNQ1 block | KCNK9 block | KCNK3 block | Kir21 inh | KCNQ1 pot
CC(=O)/C(=N/Nc1ccccc1[N+](=O)[O-])N1CCCc2ccccc21 | n | 7 | -7.09 | n | n | n
CCCCn1c(=O)nc2n(-c3ccccc3C)c3ccccc3cc-2c1=O | n | n | n | n | n | 11
CCCn1c(N)c(N(CCOC)C(=O)c2ccc(-c3ccc(Cl)cc3)o2)c(=O)[nH]c1=O | n | n | n | n | n | n
COc1ccc(Cn2nnnc2C(c2ccccc2Cl)N2CCN(C3CCCC3)CC2)cc1 (centres undefined) | n | n | n | n | -5.1 | n
COc1ccc(S(=O)(=O)N2CCOCC2)cc1NC(=O)CSc1nnnn1C1CC1 | x | x | x | n | x | x
CCc1nc2ccccc2c(=O)n1NC(=O)c1c(O)c2ccccc2n(CC)c1=O | 37 | n | n | n | n | n
COc1cccc(/C=C/C(=O)c2ccc(C)c([N+](=O)[O-])c2)c1 | n | n | n | n | -5.8 | n
CC(Oc1ccc(Cl)cc1Cl)C(=O)N(C)c1ccccc1 (centres undefined) | n | n | n | n | -6.4 | n
CC(C)(C)c1nn(-c2ccccc2)c2[nH]c(=O)c(C=O)cc12 | n | n | n | n | n | n
Cc1c(CCOC(=O)CC23CC4CC(CC(C)(C4)C2)C3)sc[n+]1CC(=O)c1ccccc1 | n | 11 | n | n | n | n
O=C(/C=C/c1ccc(Br)cc1)N1CCN(c2cccc(C(F)(F)F)c2)CC1 | n | 7 | n | n | n | n
Oc1cccc(/C=N/N(Cc2ccccc2)c2ccccc2)c1 | n | 6 | -7.2 | n | n | n
CCCN=C1N(CC)C[C@@H]2[C@@H]3C(=O)N(C)C(=O)[C@@H]3[C@](CC)(C(=O)OC)N12 | x | x | x | n | x | x
O=C(NC1(N2CCOCC2)CC1)c1ccc(Cl)cc1 | n | n | n | n | n | n
Nc1sc(-c2ccccc2)n[n+]1Cc1cccc2cccnc12 | n | n | n | n | -7.04 | n
O=C1OC(c2ccccc2)(c2cc(Br)ccc2O)c2ccccc21 (centres undefined) | x | x | x | -9.83 | x | x
CSc1ccc(CN2CCC(n3nccc3NC(=O)CCCc3ccccc3)CC2)cc1 | n | n | n | n | n | n
CCn1c(Cc2ccc(OC)cc2)nc2ccccc21 | n | n | n | n | n | n
CC1CCC(C(C)C)C(OC(=O)C[n+]2cc(-c3ccc(Cl)cc3)n3c2CCCCC3)C1 (centres undefined) | n | 6 | n | -9.8 | -8.6 | n
Cc1ccc(S(=O)(=O)Cc2cc(F)c([N+](=O)[O-])cc2[N+](=O)[O-])cc1 | n | n | n | -10.4 | n | n
Cc1cc(C)n(-c2ccc(C(=O)NCc3ccc(F)cc3)cc2)n1 | n | n | n | n | -9.9 | n
Cc1ncc(CO)c(/C=N/NC(=O)c2ccccc2Br)c1O | n | n | n | n | n | n
CC(Cc1ccccc1)NC(=S)CN1CCCC1=S (centres undefined) | n | n | n | n | -4.6 | n
CCCCOc1ccc(-c2c(C#N)c(N)[nH]c(=S)c2C#N)cc1 | 8.4 | n | n | n | n | n
COc1ccc(CCNC(=O)COc2ccc(N(C)S(=O)(=O)c3ccc(Cl)cc3)cc2)cc1 | n | n | n | n | -5.9 | n
SMILES | hERG rescue | KCNQ1 block | KCNK9 block | KCNK3 block | Kir21 inh | KCNQ1 pot
CCCCNCCOCCOc1ccc(Cl)cc1Br | n | n | n | n | -6.1 | n
CC(=O)NC(Cc1ccc(F)cc1)C(=O)NC1CCN(C(=O)Nc2ccc(F)cc2)CC1 (centres undefined) | n | n | n | n | n | n
CC(C)(C)NC(=O)C(=O)NNC(=O)c1ccc(C(C)(C)C)cc1 | 14.9 | n | n | n | n | 20
Cc1ccc(C(OCC(O)CNCc2ccc(F)cc2)c2ccccc2)cc1 (centres undefined) | n | n | n | n | -12 | n
O=C(COC(=O)CCC(=O)c1cccs1)NC1CC1 | n | n | n | n | n | n
CCOc1ccc(C2/C(=C(/O)c3ccc(S(=O)(=O)N4CCCCC4)cc3)C(=O)C(=O)N2CCCOC)cc1OC (centres undefined) | n | n | n | n | n | n
Cc1ccc2oc(C(=O)N(Cc3ccccc3)C3CCS(=O)(=O)C3)c(C)c2c1 (centres undefined) | n | n | n | n | n | n
COc1ccc(Br)cc1/C=N/N1CCN(Cc2ccccc2Cl)CC1 | n | 8 | n | n | n | n
Cc1ccc(S(=O)(=O)NCC(=O)NCC(=O)OCC(=O)NC(=O)NC(C)(C)C)cc1C | n | n | n | n | n | n
O=C(NC(=S)N1CCN(Cc2ccc3c(c2)OCO3)CC1)c1ccc(Cl)cc1 | 23.9 | n | n | n | n | 11
CC1CN(C(=S)NC(=O)c2ccc(Cl)cc2)CC(C)O1 (centres undefined) | 6.4 | n | n | n | n | n
Cc1ccc(-c2nn(-c3ccccc3)cc2/C=C2\SC(=S)N(CC(=O)O)C2=O)cc1 | n | n | n | n | n | n
CC(=O)c1cccc(N=c2scc(-c3ccc(S(=O)(=O)N4CCOCC4)cc3)n2CCO)c1 | n | 7 | n | n | n | n
Cc1ccc(NC(=O)CSCC(=O)Nc2cccc(S(=O)(=O)N3CCCCCC3)c2)cc1 | x | x | x | n | x | x
Cc1ccc2nc(SC(C)C(=O)NCc3ccc4c(c3)OCO4)[nH]c2c1 (centres undefined) | 19.3 | n | n | n | n | n
COc1cc(Cl)c(C)cc1NC(=O)CCN1C(=O)NC(C)(C)C1=O | x | x | x | n | x | x
COCCNC(=O)/C(C#N)=C/c1ccc(OC(=O)c2cccs2)c(OC)c1 | n | n | n | n | -6 | n
O=C(CSc1nc2ccc(Nc3nc(N4CCOCC4)nc(N4CCOCC4)n3)cc2s1)Nc1ccccc1F | n | n | n | n | n | n
CNC(=O)/C(C#N)=C/c1c(N2CCN(c3cccc(Cl)c3)CC2)nc2c(C)cccn2c1=O | n | n | n | n | n | n
COc1ccc(CCNC(=O)CSc2ccc3ccccc3c2)cc1OC | n | n | n | n | -6.9 | n
Cc1nc(NCc2cccnc2)c2c3c(sc2n1)CC(C)CC3 (centres undefined) | 51.5 | n | n | n | n | 38
COc1cc(/C=C2\C(=N)N3N=C(S(C)(=O)=O)SC3=NC2=O)ccc1OCCOc1ccccc1C | n | 6 | n | n | n | n
COCCn1cnnc1SCC(=O)Nc1cccc(S(=O)(=O)N(C)c2ccccc2)c1 | n | n | n | n | n | n
COc1ccc(C(C)NC(=O)c2ccccc2)cc1 (centres undefined) | n | n | n | n | n | n
COc1ccc(NS(=O)(=O)c2cc(NC(=O)c3ccc(=O)[nH]n3)ccc2N2CCOCC2)cc1 | x | x | x | n | x | x
S=c1nc(COc2ccccc2)[nH]c2ccccc12 | 76 | n | n | n | n | 92
COc1ccc(-c2csc(N(CC3CCCO3)C(=O)c3ccc(C)cc3)n2)cc1 (centres undefined) | n | n | n | n | n | n
CC1(C)Cc2c(sc3[nH]c(=S)n(Cc4ccccc4)c(=O)c23)CO1 | 4.7 | n | n | n | n | 34
